Screens: PubChem, Johns Hopkins Ion Channel Center
Most compounds without a hit are left out; they make up all but 3.5% or so of the library.
RGS4 act: RGS4 potentiation or activation | HEK293 M3R/inducible RGS4, carbachol calcium flux Fluo4; active compounds read low | B-score at 10 µM | hit rate 0.92% among 310,000 | AID 463111;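 active means B-score of the integrated calcium signal more than 4 SD below the library mean, with starting fluorescence not abnormally high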;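 further: negative B-score means reduced calcium response which marks RGS4 activation or potentiation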
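Reagent: ECmax carbachol challenge; Test system: M3R-expressing HEK293 line, RGS4 induced by doxycycline; Schedule: overnight RGS4 induction, 30 min dye load 37 °C, 20 min compound RT; Detection: calcium dye Fluo4 fluorescence; Read-out: Agonist-evoked peak-minus-minimum fluorescence over baseline, integrated ratio, B score.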
MrgX1 antag: antagonists of human MrgX1 receptor | Q96LB2 | MRGX1-HEK293 calcium flux, Fluo-4, BAM8-22 antagonism; active compounds read low | B-score at 10 µM | hit rate 1.3% among 310,000 | AID 588676;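 active means calcium-response B-score plate-corrected more than 3 library SD below zero, starting fluorescence within 5 deviations, no agonist response on first addition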;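 further: peak minus trough fluorescence over baseline after final BAM8-22 challenge near maximal dose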
Target sequence (Q96LB2 whole entry, looked up): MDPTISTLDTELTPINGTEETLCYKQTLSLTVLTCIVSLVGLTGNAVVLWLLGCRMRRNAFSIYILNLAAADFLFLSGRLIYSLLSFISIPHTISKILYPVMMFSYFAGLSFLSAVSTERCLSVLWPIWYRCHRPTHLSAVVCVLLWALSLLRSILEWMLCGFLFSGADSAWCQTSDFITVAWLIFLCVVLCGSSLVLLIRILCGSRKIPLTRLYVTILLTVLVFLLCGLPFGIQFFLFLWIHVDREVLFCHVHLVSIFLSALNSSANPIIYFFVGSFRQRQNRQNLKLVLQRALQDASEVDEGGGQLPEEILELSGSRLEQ
RGS4 block: human RGS4 inhibition; P49798; HEK293 M3R/RGS4 inducible, Fluo-4 calcium flux; active compounds read high; triggered by carbachol at its EC20; B-score at 10 µM; hit rate 0.45% among 310,000;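 active means B-score, a plate-corrected calcium signal, over three deviations above library mean, with baseline fluorescence within five deviations of library mean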;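 further: RGS4 expression induced by doxycycline in cells with stable M3 receptor; B-score is computed from the integrated fluorescence ratio over baseline after carbachol; higher B-score means a larger calcium signal and so more RGS4 inhibition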
Target sequence (P49798 whole entry, looked up): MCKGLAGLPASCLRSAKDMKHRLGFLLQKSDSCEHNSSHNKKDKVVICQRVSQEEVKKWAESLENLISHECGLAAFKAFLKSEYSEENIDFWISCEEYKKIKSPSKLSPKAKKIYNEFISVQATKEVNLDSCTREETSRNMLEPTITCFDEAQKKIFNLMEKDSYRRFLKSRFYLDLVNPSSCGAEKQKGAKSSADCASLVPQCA
MrgX1 agonist: agonists of human MrgX1 receptor; B-score at 10 µM; Q96LB2; AID 588627; hit rate 0.44% among 310,000; MrgX1-HEK293 cells, Fluo-4 calcium fluorescence, agonist mode; active compounds read high;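 active means calcium response B-score plate-corrected fluorescence ratio at least 3 library SD, with starting fluorescence B-score inside 5 SD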
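Assay system: MrgX1-expressing HEK293 cells / Amount: fifteen thousand cells per well / Doses: test compound in the initial addition of three / Timing: cells plated overnight, dye loaded 0.5 h 37 °C, 0.5 h room temperature / Technique: kinetic calcium dye fluorescence, Fluo-4 NW / Control set: positive and negative controls per plate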
MrgX1 PAM: allosterically activates human MrgX1 receptor signaling | MrgX1-HEK293, Fluo-4 calcium flux, FDSS; active compounds read high | AID 588675 | hit rate 0.63% among 310,000 | B-score at 10 µM;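 active means plate-corrected calcium response at least 3 library SD above typical, normal starting fluorescence, not activating the receptor alone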;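 further: compound read alongside a low EC10 to EC30 dose of BAM8-22 agonist; peak minus trough fluorescence over baseline measured at the second addition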
RGS4 activ val: confirmation of RGS4 activators; shares compounds with RGS4 act; HEK293 M3R/RGS4 inducible, carbachol calcium flux Fluo4; inhibition, % at 10 µM; hit rate 89% among 1,100; AID 602282;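 active means inhibition above 3 SD of the buffer control wells, cut at about 41% in these data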;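 further: signal is the integrated peak-minus-minimum Fluo4 fluorescence over baseline ratio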
M3R Ca counter: RGS4 activator counter-screen hit in non-induced cells; shares compounds with RGS4 act; HEK293 M3R non-induced RGS4, Fluo4 calcium flux; after carbachol challenge at its EC90; inhibition, % at 10 µM; hit rate 82% among 1,100;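 active means inhibition exceeding 3 SD of buffer-only control wells, cut at about 26% in these data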;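 further: percent drop in integrated peak-minus-baseline over baseline Fluo4 ratio after carbachol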
* = called active by the depositor; i = inactive; . = not tested or not shown.

SMILES | RGS4 act | MrgX1 antag | RGS4 block | MrgX1 agonist | MrgX1 PAM | RGS4 activ val | M3R Ca counter
Cc1ccc(S(=O)(=O)NC(CC(C)C)C(=O)Oc2ccc3c4c(c(=O)oc3c2)CCC4)cc1 (centres undefined) | -9.42* | i | i | i | i | 92.0* | 91.8*
Cc1sc2ncnc(N/N=C/c3ccc(O)cc3)c2c1C | i | i | i | i | i | . | .
C/C(O)=c1/ccc2cccc3nc(C)nc1c23 | -8.3* | i | i | i | i | 73.5* | 69.3*
CCCn1c2ccc(C)cc2c2nnc(SCCN3CCCCC3)nc21 | -8.94* | . | i | . | . | 79.0* | 83.8*
Cn1c(=O)[nH]c2nnc(-c3ccc(Cl)c(Cl)c3)nc2c1=O | -8.89* | i | i | i | i | 0.0 | 0.0
O=C(O)c1ccc2c(c1)OCCCO2 | i | i | i | i | i | . | .
O=C(COC(=O)C1CCN(c2ccc(C(F)(F)F)cn2)CC1)c1ccc(Cl)cc1 | -7.77* | i | i | i | i | 76.5* | 31.3*
Cc1cc(=O)oc2c(C)c(OC3CCCCC3=O)ccc12 (centres undefined) | i | i | i | i | i | . | .
Cc1cc([N+](=O)[O-])ccc1NC(=O)Nc1ccc(F)cc1F | i | i | i | i | i | . | .
Cc1ccc(-c2csc(=Nc3cccnc3)n2CCCn2ccnc2)cc1C | -8.81* | i | i | i | i | 92.0* | 93.3*
Cc1cc(C)c2nc3sc(C(=O)N4CCOCC4)c(N)c3cc2c1 | i | i | i | 49.1* | i | . | .
Cc1ccc(-c2cc(C(=O)Nc3ccccn3)c3ccccc3n2)o1 | i | -5.13* | i | i | i | . | .
c1ccc(Cn2c3ccccc3c3nnc(SCCN4CCCCC4)nc32)cc1 | -10.8* | i | i | i | i | 93.0* | 90.3*
COC(=O)c1c(C)c(OC(=O)c2c(C)cc(O)c(C=O)c2O)cc(C)c1O | i | i | i | i | i | . | .
O=C(O)Cc1csc(-c2cccc(F)c2)n1 | i | i | i | i | i | . | .
O=C1C(=O)N(CCS(=O)(=O)c2ccccc2)c2ccc(F)cc21 | i | i | i | i | i | . | .
NC(=O)N=Nc1c2[nH]c3ccccc3nc-2c2ccccc12 | -8.58* | i | i | i | i | 56.5* | 0.0
Cc1cccc(OCC(=O)N2CCN(c3nnc(-c4ccccc4)c4ccccc34)CC2)c1 | -8.02* | i | i | i | i | 77.5* | 29.8*
CSc1ncc(Cl)c(C(=O)NCc2cccnc2)n1 | i | i | i | i | i | . | .
COC(=O)c1sc(-c2ccc(Cl)cc2)cc1N | -7.74* | i | i | i | i | 0.0 | 0.0
CCN1CCN(Cc2cccc(Oc3ccc(Cl)cc3)c2)CC1 | -9.42* | i | i | i | i | 92.5* | 61.3*
COc1ccccc1-c1nc(C#N)c(NCCCn2ccnc2)o1 | i | i | i | i | i | . | .
CCCCN(C)C(=O)c1cc2c(Cl)nc3ccccc3c2s1 | -8.72* | i | i | i | i | 59.0* | 44.8*
O=[N+]([O-])c1ccc(N2CCN(S(=O)(=O)c3ccc(Cl)c(Cl)c3)CC2)cc1NCCN1CCOCC1 | i | i | i | i | i | . | .
CC(Cc1cccs1)NC(=S)Nc1ccc(Cl)cc1 (centres undefined) | -8.03* | i | i | i | i | 48.5* | 83.8*
SMILES | RGS4 act | MrgX1 antag | RGS4 block | MrgX1 agonist | MrgX1 PAM | RGS4 activ val | M3R Ca counter
CCCCC(CC)C(=O)Oc1ccc(O)c(C(C)(C)C)c1 (centres undefined) | -7.74* | i | i | i | i | 92.5* | 86.8*
Cc1cccc(-n2c(CNC(=O)c3ccccc3)nnc2SCC(=O)Nc2nccs2)c1 | i | i | i | i | i | . | .
O=C(Nc1ccccc1C(=O)O)c1cc(S(=O)(=O)N2CCCCCC2)ccc1Cl | -8.4* | i | i | i | i | 0.0 | 0.0
CC1CCN(c2ccc3c(c2)S(=O)(=O)c2ccccc2C3=O)CC1 | -8.19* | i | i | i | i | 68.5* | 65.3*
COc1ccc(N(CC(=O)Nc2ccccc2C(N)=O)S(=O)(=O)c2ccc(C)c([N+](=O)[O-])c2)cc1 | i | i | i | i | i | . | .
N#Cc1cnc(NCc2ccc(Cl)cc2Cl)nc1 | i | i | i | i | i | . | .
Cc1ccc(-n2nc(C)cc2Nc2ncc(Cl)cc2Cl)cc1 | -8.65* | i | i | i | i | 92.0* | 73.8*
CCn1cc(CN2CCC(n3nccc3NC(=O)CCOc3ccccc3)CC2)c(C)n1 | i | i | i | i | i | . | .
COc1ccccc1OCC(=O)Nc1cccc(-c2nnc(-c3ccco3)o2)c1 | -8.06* | i | i | i | i | 78.5* | 28.3*
COc1ccc(NC(=O)CCNC(=O)c2ccco2)cc1S(=O)(=O)N(C)C | i | i | i | i | i | . | .
O=C(N/N=C\c1cccc(OC(=O)c2ccco2)c1)c1ccc2c(c1)OCO2 | i | i | i | i | i | . | .
O=C(/C=C/c1cccc([N+](=O)[O-])c1)c1ccco1 | i | i | i | 55.6* | i | . | .
COc1cccc(C(=O)Nc2cccc(-c3nnc(-c4ccccc4)o3)c2)c1 | -11.2* | i | i | i | i | 76.0* | 37.3*
Cc1ccccc1NC(=O)C1CCCN(S(=O)(=O)c2cnc[nH]2)C1 (centres undefined) | i | i | i | i | i | . | .
CC(O)[C@H]1CNCCN1CC1(c2ccccc2)CC1 (some centres undefined) | i | i | i | i | i | . | .
Cc1ccc(S(=O)(=O)NC(C(=O)Oc2ccc3ccc(=O)oc3c2)c2ccccc2)cc1 (centres undefined) | i | i | i | i | i | . | .
Cc1nn(-c2ccccc2)c(C)c1NC(=O)COC(=O)c1ccc(O)cc1O | -10.4* | i | i | i | i | 51.5* | 0.0
